Hits are enriched below; roughly 3.7% of the tested compounds scored in any of these assays.
XBP1 UPR activ – activators of adaptive arm of unfolded protein response (XBP1); CHO-XBP1 luciferase reporter, IRE1-XBP1 UPR activation, luminescence; percent of tunicamycin response, DMSO as zero; activation, % at 20 µM; 330,000 tested, 0.33% active; AID 463104;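 active = versus positive control, 20 µM dose yields 30% or more activation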;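 note: 100% = tunicamycin at 10 µg/mL and 0% = DMSO only wells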
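Assay system: CHO-XBP1 luciferase reporter cells; Schedule: 6 h treatment, 37 °C; Detection: glow luminescence from Steady-Glo reagent; Benchmarks: high control tunicamycin 10 µg/mL final, low control DMSO vehicle only.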
B2AR ag – agonists of human beta-2 adrenergic receptor inducing internalization; Am2.2-beta2AR cells, FAP receptor internalization, flow cytometry; response, % (no concentration beside the values); 340,000 tested, 0.43% active;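 active = response above a set limit, near 3 SD of response in nonfluorescent compounds, cut at about 42% in these data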
Target sequence (P07550 whole entry, looked up): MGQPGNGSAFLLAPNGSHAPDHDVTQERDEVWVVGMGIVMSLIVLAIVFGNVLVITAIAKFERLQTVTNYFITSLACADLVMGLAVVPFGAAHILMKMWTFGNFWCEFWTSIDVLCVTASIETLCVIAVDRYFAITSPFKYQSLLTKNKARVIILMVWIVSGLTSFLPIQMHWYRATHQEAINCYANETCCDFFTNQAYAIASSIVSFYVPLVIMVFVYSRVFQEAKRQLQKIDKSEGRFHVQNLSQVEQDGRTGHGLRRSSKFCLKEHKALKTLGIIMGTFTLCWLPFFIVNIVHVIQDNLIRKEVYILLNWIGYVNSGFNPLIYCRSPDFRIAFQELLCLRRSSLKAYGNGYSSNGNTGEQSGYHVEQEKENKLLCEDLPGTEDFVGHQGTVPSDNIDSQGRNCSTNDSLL
Mdm2 MdmX PPI – human Mdm2/MdmX binding inhibition. SaOS-2 split-luciferase Mdm2/MdmX complementation, luminescence. inhibition, % at 8 µM. O15151+Q00987. 330,000 tested, 3% active;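 active = inhibition of at least 50% at 8 µM in the primary screen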
UPR CHOP act – apoptotic UPR (CHOP) activation. AID 449763. activation, % at 10 µM. 330,000 tested, 0.34% active. CHO-CHOP luciferase reporter, luminescence; percent of tunicamycin response over DMSO baseline;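 active = at 10 µM dose, activation of 40% or more, normalized to positive control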;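 note: 100% = tunicamycin at 10 µg/mL and 0% = DMSO alone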
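assay system = CHO CHOP reporter cells | amount = 500 CHO-CHOP cells per well | buffer or medium = F12 with 10% FBS | incubation = 16-18 h cell attachment, then 6 h compound exposure, 37 °C | detection = luminescence read with Steady-Glo | read-out = percent activation relative to tunicamycin control | controls = tunicamycin high control, DMSO low control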
Dynein transport – dynein cargo transport inhibition; AID 1381; 220,000 tested, 0.47% active; 3617.4 mouse cells, GR-EGFP nuclear translocation imaging; test concentration mostly 20 µM; stimulated with dexamethasone, 1 µM; hits give low values; z-score, hits read low;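 active = plate z-score of nuclear minus cytoplasmic receptor signal below a set negative limit, without overly bright fluorescence or cell loss, cut at about -3.5 in these data, passing the limit was not always enough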;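 note: z-score of nuclear minus cytoplasmic ring GR-EGFP intensity difference per well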
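Schedule: 48 h induction, then 1 h compound, then 30 min agonist, 37 °C. Buffer or medium: tetracycline-free induction medium containing charcoal-stripped FBS. Reagent: 1.0 µM final dexamethasone stimulus. Evaluation: nuclear versus cytoplasmic GR-EGFP signal, averaged per well. Signal: high-content fluorescence imaging after fixation.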
Mdm2 ligase inh – blocks human Mdm2 ubiquitin ligase activity; Q00987; cell-based MDM2 ubiquitination luciferase reporter, 2 h; 0 = plate control, 100 = twice control, blank-subtracted; signal enhancement, % at 5 µM; 210,000 tested, 0.11% active; AID 1230;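 active = signal enhancement of 30% or more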;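 note: luminescence tracks abundance of the self-degrading MDM2-luciferase fusion protein; higher signal means inhibition of MDM2 E3 ligase activity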
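Assay system: stable mammalian line carrying autodegrading MDM2–luciferase fusion reporter; Input: 2000 cells in each well; Compound dosing: single-point 5 µM; Schedule: 2 h compound exposure at 37 °C; Signal: SteadyLite luciferase luminescence after 15 min room-temperature reagent incubation; Evaluation: % luminescence enhancement versus blank-corrected plate control mean; Benchmarks: plate controls and plate blanks.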
Dynein confirm – dynein cargo transport inhibition, confirmation; shares compounds with Dynein transport; 3617.4 GR-EGFP nuclear translocation imaging, dexamethasone-induced; calls only at 20 µM; 1,000 tested, 69% active; AID 463116;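 active = inhibition of receptor movement into the nucleus at or above a set limit in both runs, with normal cell brightness and cell count; inconclusive = limit reached in only one run, brightness and count normal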;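 note: dexamethasone at 1 µM final in well for 30 min; nuclear minus cytoplasmic GR-EGFP mean intensity difference in channel 2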
* hit, by the source's call; i = inactive; ? = inconclusive; . = no result given; + = active, no number.

SMILES	XBP1 UPR activ	B2AR ag	Mdm2 MdmX PPI	UPR CHOP act	Dynein transport	Mdm2 ligase inh	Dynein confirm
CCc1nn(CC(=O)NCc2cccnc2)c(=O)c2cc3occc3n12	1	1	8	2	.	.	.
O=C1/C(=C/c2cccc([N+](=O)[O-])c2)CCc2ccccc21	2	24	4	4	-1.5	-7	.
CCOC(=O)c1c(C)nc2sc(C(=O)Nc3ccc(C(C)=O)cc3)c(N)c2c1-c1ccc(OC)cc1	-2	15	6	-1	0.18	-9	.
COc1ccc(C(=O)c2ccc(Cl)cc2)cc1	4	5	3	8	2.4	-15	.
Cc1cccc(C(=O)Nc2cc(S(=O)(=O)N3CCOCC3)ccc2N2CCCC2)c1	5	5	27	1	.	.	.
Cc1ccccc1CN1CCN(c2nc3ccccc3s2)CC1	-4	1	-124	4	.	.	.
COc1cc(N2C(=O)C=CC2=O)c(OC)cc1Cl	-5	-548	-4	28	-5.1*	-15	+
COc1cc2c(cc1OC)CN(CCC(=O)c1ccc(Br)cc1)CC2	-3	4	17	-2	-4.1*	-8	?
COc1ccccc1-n1nnnc1SCC(=O)NCC1CCCO1 (stereo unspecified)	-2	0	10	0	.	.	.
COc1ccc(-c2cn[nH]c2-c2ccc(OCC(=O)NN)cc2O)cc1OC	0	-6	14	0	.	.	.
Cc1cc(Br)ccc1NC(=O)CN(C)Cc1cccs1	-1	0	12	3	.	.	.
COc1ccccc1NC(=O)N[C@@H](Cc1c[nH]c2ccccc12)C(=O)NN	5	-2	4	-2	.	.	.
COc1ccc(CC(=O)Oc2ccc(Cl)cc2Br)cc1S(=O)(=O)N1CCOCC1	0	-9	-1	3	.	.	.
Cc1cc(C)nc(NS(=O)(=O)c2ccc(NC(=O)Cc3ccccc3)cc2)n1	-3	2	13	-2	0.28	-5	.
Cc1ccc(-c2nn(-c3ccccc3)cc2CO)o1	-1	-10	-25	6	-3.7*	-6	i
O=C(Nc1ccc(NC(=O)c2ccco2)nc1)c1ccco1	-4	-11	-68	-2	-0.27	-61	.
CC(=O)N1c2ccccc2C(CBr)=CC1(C)C	-2	0	23	1	-5.2*	-1	i
N#CC(C#N)=C1C=CC=CN1/C(=C\c1ccco1)C(=O)c1ccc(Br)cc1	.	75*	.	.	-4.8*	-10	+
O=C(O)c1ccc(C=C(c2nc3ccccc3s2)c2nc3ccccc3s2)cc1	2	11	18	0	-4.6*	-4	+
CC(=O)Nc1ccc(NC(=O)COc2ccc(-c3ccc(C#N)cc3)cc2)cc1	-3	8	9	1	.	.	.
COc1ccccc1CNC(=O)[C@H](C)NC(=O)C1CCN(C(=O)[C@@H](N)CC(C)C)CC1	-2	-12	10	0	.	.	.
O=[N+]([O-])c1ccc(/C=C/C2=NN(c3ccccc3)C(c3ccco3)C2)cc1 (stereo unspecified)	.	i	.	.	-5.5	4	.
O=C(Nc1cc(C(=O)N2CCN(c3ccccc3O)CC2)ccc1Cl)c1cccs1	-2	0	19	2	.	.	.
COCCCn1c(O)c(/C=C2\N=C(C#N)C(=Nc3ccc(C)cc3)O2)sc1=S	8	-312	19	14	-6.4	-22	+
Cc1ccc(OCC(=O)c2ccc(Cl)s2)c([N+](=O)[O-])n1	0	11	13	7	-3.9*	-2	+
SMILES	XBP1 UPR activ	B2AR ag	Mdm2 MdmX PPI	UPR CHOP act	Dynein transport	Mdm2 ligase inh	Dynein confirm
Cc1cc(C(=O)CSc2nnnn2-c2ccccc2)c(C)n1CCc1ccccc1	0	-1	26	3	-0.52	6	.
Cc1cccnc1NC(=O)c1nn(C)c2c1CS(=O)(=O)c1ccccc1-2	0	-19	1	6	.	.	.
COc1ccccc1CN1CC(C(=O)NCc2cc(F)cc(C(F)(F)F)c2)CCC1=O (stereo unspecified)	-2	-1	-14	3	.	.	.
CCOC(=O)COc1ccc2ccccc2c1/C=C/[N+](=O)[O-]	.	44*	.	.	-4.8*	-49	+
CCn1c(SCC(=O)N2CCOCC2)nc2oc3c(Cl)cc(Cl)cc3c(=O)c2c1=O	-1	.	45	18	-3.5*	-24	+
CCCC(=O)N1CCN(c2ccc(NC(=O)c3ccc([N+](=O)[O-])o3)cc2)CC1	.	17	.	.	-4.1*	-14	+
Cn1c(=O)c(=O)n(C)c2cc(S(=O)(=O)N3CCCC3C(=O)NCc3cccnc3)ccc21 (stereo unspecified)	-2	-3	7	-1	-0.14	0	.
Cc1ccc(C)c2nc3sc(C(=O)N4CCCc5ccccc54)c(N)c3cc12	-3	-401	1	-2	-7.1	-16	i
O=C(Nc1ccc(N2CCCC2)c(Cl)c1)c1ccc([N+](=O)[O-])o1	.	29	.	.	-4*	-12	+
Cc1cc(C)cc(N=Cc2[nH]c3ccc(Br)c(Cl)c3c2O)c1	.	.	.	.	-9.1	.	+
O=[N+]([O-])c1cc(CN2CCCC2)c2cccnc2c1O	.	1	.	.	-0.43	-2	.
COc1ccccc1-c1cc(C(F)(F)F)nc(N2CCCCC2)n1	3	3	10	-3	-0.42	-17	.
CC1CC(C)(C)Nc2ccc(N=O)cc21 (stereo unspecified)	.	16	.	.	-4*	-4	+
COc1ccc2sc(-c3ccccc3OC)c(-c3ccc(OCCN4CCOCC4)cc3)c2c1	0	2	30	1	.	.	.
Cc1ccc(S(=O)(=O)/N=C(\CCl)N2CCOCC2)cc1	.	21	.	.	-3.8*	-13	+
Cc1ccc(C)c(OCCC(=O)OCC(=O)Nc2cc(S(=O)(=O)N3CCCCC3)ccc2C)c1	1	-6	30	0	.	.	.
O=[N+]([O-])/C=C/c1cn(Cc2ccc(Cl)cc2)c2ccccc12	1	38	26	7	-3.7*	-9	i
CCOC(=O)N1C/C(=C\c2ccccc2)C(=O)/C(=C/c2ccccc2)C1	.	35	.	.	-4.9*	46*	+
CCC(NC(=O)c1cc(COc2cc(C)c(Cl)c(C)c2)on1)c1ccncc1 (stereo unspecified)	-10	-2	34	4	.	.	.
COc1ccc(/C=C(/C(=O)c2cccs2)N2C=CC=CC2=C(C#N)C#N)cc1	.	77*	.	.	-3.6*	-12	?
COc1ccc(/C=c2\s/c(=C/C(=O)c3ccc(C)cc3)[nH]c2=O)cc1OC	1	-21	28	3	-6.6	-10	i
